Data on seven molecules can be found in ChEMBL document CHEMBL3826882, “Discovery of 1-((2R,4aR,6R,7R,7aR)-2-Isopropoxy-2-oxidodihydro-4H,6H-spiro[furo[3,2-d][1,3,2]dioxaphosphinine-7,2'-oxetan]-6-yl)pyrimidine-2,4(1H,3H)-dione (JNJ-54257099), a 3'-5'-Cyclic Phosphate Ester Prodrug of 2'-Deoxy-2'-Spirooxetane Uridine Triphosphate Useful for HCV Inhibition” (J Med Chem, 2016).

Data set [1] concerns the target RNA-directed RNA polymerase (Hepacivirus hominis, UniProt O39930). Nature of the data set: Inhibition of HCV RNA polymerase.
The subject of data set [2] is Hepatocyte. Nature of the data set: Drug level in rat primary hepatocyte supernatant treated with JNJ-54257099 at 2 to 62.5 uM after 4 to 24 hrs using radiolabeled compound by HPLC analysis. The format is ADME, cell-based. The following applies: hepatocytes. An outline of the steps: (§1)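 Study A: primary cultured hepatocytes (mouse, rat, dog, human) incubated with 2 or 62.5 µM 5'-[3H]-labelled prodrug for 4 and 24 h. Cell lysates were analysed for triphosphate. Supernatants were protein-precipitated and profiled by HPLC with radioactivity detection. Cyclic monophosphate was also assessed by LC/MS/MS.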

In data set [3] the test system is Hepatocyte. Nature of the data set: Drug level in human primary hepatocyte supernatant treated with JNJ-54257099 at 2 to 62.5 uM after 4 to 24 hrs using radiolabeled compound by HPLC analysis. Particulars: hepatocytes. The format is ADME, cell-based. An outline of the steps:
as §1

For data set [4], the system named is Hepatocyte. Nature of the data set: Drug level in mouse primary hepatocyte supernatant treated with JNJ-54257099 at 2 to 62.5 uM after 4 to 24 hrs using radiolabeled compound by HPLC analysis. The format is ADME, cell-based. The following applies: hepatocytes. An outline of the steps:
as §1

Data set [5] in a line: Drug level in dog primary hepatocyte supernatant treated with JNJ-54257099 at 2 to 62.5 uM after 4 to 24 hrs using radiolabeled compound by HPLC analysis. The format is ADME, cell-based, Canis lupus familiaris. The following applies: hepatocytes. An outline of the steps: as §1
The test system of data set [6] is Hepatitis C virus. Briefly: Antiviral activity against HCV genotype 3a infected in homozygous cDNA-uPA chimeric SCID mouse bearing humanized hepatocytes assessed as reduction in HCV RNA level in serum administered through oral gavage twice daily daily for 7 days by RT-PCR method. The format is functional, organism-based. Particulars: Hepacivirus hominis, Hepatocyte. An outline of the steps: (§2)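 Male chimeric SCID cDNA-uPA+/+ mice with human hepatocyte liver (≥70% replacement by blood human albumin) and serum HCV RNA >1.0×10^6 copies/mL the week before dosing. Oral gavage for 7 days in 20% HP-β-CD, 50-200 mg/kg QD or BID. Serum sampled pre-dose on days 1, 2, 3, 5 and 7. Real-time PCR; mean change in log10 copies/mL, day 7 vs day 1 pre-dose.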

In data set [7] the test system is Hepatitis C virus. Briefly: Antiviral activity against HCV genotype 3a infected in homozygous cDNA-uPA chimeric SCID mouse bearing humanized hepatocytes assessed as reduction in HCV RNA level in serum administered through oral gavage once daily for 7 days by RT-PCR method. The format is functional, organism-based. Particulars: Hepacivirus hominis, Hepatocyte. An outline of the steps: as §2

Data set [8] relates to Hepatitis C virus. Nature of the data set: Antiviral activity against HCV genotype 3a infected in homozygous cDNA-uPA chimeric SCID mouse bearing humanized hepatocytes assessed as change in HCV RNA level in serum at 100 mg/kg, po qd administered through gavage for 7 days by RT-PCR method. The format is functional, Hepacivirus hominis, Hepatocyte. An outline of the steps:
as §2

Data set [9] deals with Hepatitis C virus. Nature of the data set: Antiviral activity against HCV genotype 1a infected in homozygous cDNA-uPA chimeric SCID mouse bearing humanized hepatocytes assessed as change in HCV RNA level in serum at 100 mg/kg, po qd administered through gavage for 7 days by RT-PCR method. The data set is classed as functional, Hepacivirus hominis, subtype 1a, Hepatocyte. An outline of the steps:
as §2

The test system of data set [10] is Hepatocyte. Briefly: Drug level in rat primary hepatocytes treated with JNJ-54257099 at 2 to 62.5 uM after 24 hrs using radiolabeled compound by LC-MS/MS analysis. The data set is classed as ADME, cell-based. An outline of the steps:
as §1

A short description of data set [11]: Drug level in dog primary hepatocytes treated with JNJ-54257099 at 2 to 62.5 uM after 4 hrs using radiolabeled compound by LC-MS/MS analysis. The format is ADME, cell-based, Canis lupus familiaris, Hepatocyte. An outline of the steps: as §1
The nature of data set [12]: Cytotoxicity against human HuH7-CMV-Luc cells assessed as reduction in cell proliferation after 3 days by 5-bromo-2'-deoxyuridine incorporation assay. The format is cell-based, Huh-7. An outline of the steps:
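Huh7 cells at 1,500 cells/well, five serial compound dilutions in triplicate, 3 days of incubation. Proliferation was quantified as BrdU incorporation into DNA by ELISA.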

Data set [13] concerns the target Cytochrome P450 3A4 (Homo sapiens, UniProt P08684). Nature of the data set: Drug metabolism in baculovirus infected insect cell microsomes expressing human CYP3A4 assessed as CYP3A4-mediated intrinsic clearance per pmol CYP3A4 at 22.7 uM. The data set is classed as ADME. Particulars: recombinant enzyme. An outline of the steps:
(§3)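 Incubation at 22.7 µM with human CYP3A4 supersomes. Intrinsic clearance (µL/min.pmol P450) and half-life (min) were determined.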

For data set [14], the system named is Hepatitis C virus. Briefly: Antiviral activity against HCV genotype 1b infected in human HuH7 cells assessed as inhibition of viral replication after 3 days by luciferase reporter gene assay. The format is functional, organism-based, Hepacivirus hominis. The following applies: Huh-7, 72 h. An outline of the steps: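 HCV 1b subgenomic luciferase replicon (Huh7-luc, clone ET, adaptive mutations E1202G, T1280I, K1846T). 2,500 cells were incubated with compound over a 9-point, 1/4 dilution series for 3 days. Replication was read as luciferase activity.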
(In general: In a reporter assay the amount or activity of a reporter protein is the signal.)

In data set [15] the target is CYP3A4 (Homo sapiens, UniProt P08684). Nature of the data set: Drug metabolism in baculovirus infected insect cell microsomes expressing human CYP3A4 assessed as CYP3A4-mediated half life at 22.7 uM. The data set is classed as ADME. An outline of the steps:
as §3

Data set [16] concerns Hepatocyte. Nature of the data set: Prodrug conversion in human cryopreserved hepatocytes assessed as 2'-deoxy-2'-spirooxetane uridine triphosphate level per million cells at 10 uM after 8 hrs by LC-MS/MS analysis. The format is ADME, cell-based. An outline of the steps:
(§4)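 Plated cryopreserved hepatocytes (study B) incubated with 10 µM unlabeled prodrug for 2, 8 or 24 h. Triphosphate measured in cell lysates and expressed as pmol/million hepatocytes. Quantification limit 2 ng/10^6 cells.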

Data set [17] has as its system Hepatocyte. Nature of the data set: Prodrug conversion in rat cryopreserved hepatocytes assessed as 2'-deoxy-2'-spirooxetane uridine triphosphate level per million cells at 10 uM after 2 hrs by LC-MS/MS analysis. The data set is classed as ADME, cell-based. An outline of the steps:
as §4

Data set [18] has as its system Hepatocyte. Briefly: Prodrug conversion in human cryopreserved hepatocytes assessed as 2'-deoxy-2'-spirooxetane uridine triphosphate level per million cells at 10 uM after 24 hrs by LC-MS/MS analysis. The data set is classed as ADME, cell-based. An outline of the steps: as §4
The subject of data set [19] is Hepatocyte. Briefly: Prodrug conversion in mouse cryopreserved hepatocytes assessed as 2'-deoxy-2'-spirooxetane uridine triphosphate level per million cells at 10 uM after 2 hrs by LC-MS/MS analysis. The format is ADME, cell-based. An outline of the steps: as §4
In data set [20] the test system is Hepatocyte. Briefly: Prodrug conversion in rat cryopreserved hepatocytes assessed as 2'-deoxy-2'-spirooxetane uridine triphosphate level per million cells at 10 uM after 24 hrs by LC-MS/MS analysis. The data set is classed as ADME, cell-based. An outline of the steps: as §4
Data set [21] has as its system Hepatocyte. Briefly: Prodrug conversion in rat cryopreserved hepatocytes assessed as 2'-deoxy-2'-spirooxetane uridine triphosphate level per million cells at 10 uM after 8 hrs by LC-MS/MS analysis. The format is ADME, cell-based. An outline of the steps: as §4
In data set [22] the test system is Hepatocyte. Briefly: Prodrug conversion in human cryopreserved hepatocytes assessed as 2'-deoxy-2'-spirooxetane uridine triphosphate level per million cells at 10 uM after 2 hrs by LC-MS/MS analysis. The data set is classed as ADME, cell-based. An outline of the steps: as §4
For data set [23], the system named is Hepatocyte. Briefly: Prodrug conversion in mouse cryopreserved hepatocytes assessed as 2'-deoxy-2'-spirooxetane uridine triphosphate level per million cells at 10 uM after 8 hrs by LC-MS/MS analysis. The format is ADME, cell-based. An outline of the steps:
as §4

The nature of data set [24]: Prodrug conversion in dog cryopreserved hepatocytes assessed as 2'-deoxy-2'-spirooxetane uridine triphosphate level per million cells at 10 uM after 24 hrs by LC-MS/MS analysis. The data set is classed as ADME, cell-based, Canis lupus familiaris, Hepatocyte. An outline of the steps: as §4
For data set [25], the system named is Hepatocyte. Briefly: Prodrug conversion in mouse cryopreserved hepatocytes assessed as 2'-deoxy-2'-spirooxetane uridine triphosphate level per million cells at 10 uM after 24 hrs by LC-MS/MS analysis. The format is ADME, cell-based. An outline of the steps: as §4
Data set [26] in a line: Prodrug conversion in dog cryopreserved hepatocytes assessed as 2'-deoxy-2'-spirooxetane uridine triphosphate level per million cells at 10 uM after 8 hrs by LC-MS/MS analysis. The format is ADME, cell-based, Canis lupus familiaris, Hepatocyte. An outline of the steps: as §4
The nature of data set [27]: Prodrug conversion in dog cryopreserved hepatocytes assessed as 2'-deoxy-2'-spirooxetane uridine triphosphate level per million cells at 10 uM after 2 hrs by LC-MS/MS analysis. The data set is classed as ADME, cell-based, Canis lupus familiaris, Hepatocyte. An outline of the steps:
as §4

Data set [28] relates to Hepatocyte. Briefly: Drug level in human hepatocytes treated with JNJ-54257099 in presence of CYP2C8 and CYP2C9 inhibitor montelukast by LC-MS/MS analysis. The format is ADME, cell-based.
Data set [29] deals with Hepatocyte. Nature of the data set: Drug level in human hepatocytes treated with JNJ-54257099 in presence of pan-PDE inhibitor ibudilast by LC-MS/MS analysis. The format is ADME, cell-based.
Data set [30] concerns Hepatocyte. Nature of the data set: Drug level in human hepatocytes treated with JNJ-54257099 in presence of PDE4 inhibitor rolipram by LC-MS/MS analysis. The format is ADME, cell-based.

Molecules are shown by their SMILES.

Sequence of RNA-directed RNA polymerase (O39930 whole entry): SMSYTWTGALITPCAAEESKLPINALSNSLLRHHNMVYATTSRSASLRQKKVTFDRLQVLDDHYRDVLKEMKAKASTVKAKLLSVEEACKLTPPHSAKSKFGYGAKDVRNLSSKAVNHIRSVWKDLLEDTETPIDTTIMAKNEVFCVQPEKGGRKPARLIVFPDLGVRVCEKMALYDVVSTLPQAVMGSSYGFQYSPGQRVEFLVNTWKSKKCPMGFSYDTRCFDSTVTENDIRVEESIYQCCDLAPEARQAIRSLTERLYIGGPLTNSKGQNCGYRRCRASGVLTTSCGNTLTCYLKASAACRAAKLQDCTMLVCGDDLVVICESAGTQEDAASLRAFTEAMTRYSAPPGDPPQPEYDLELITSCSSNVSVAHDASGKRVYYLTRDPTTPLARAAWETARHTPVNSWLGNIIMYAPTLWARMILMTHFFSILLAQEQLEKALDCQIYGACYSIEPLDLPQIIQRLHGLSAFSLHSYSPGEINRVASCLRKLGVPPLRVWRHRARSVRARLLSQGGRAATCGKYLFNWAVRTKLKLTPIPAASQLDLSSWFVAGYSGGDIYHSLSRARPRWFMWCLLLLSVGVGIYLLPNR
Sequence of Cytochrome P450 3A4 (P08684 whole entry): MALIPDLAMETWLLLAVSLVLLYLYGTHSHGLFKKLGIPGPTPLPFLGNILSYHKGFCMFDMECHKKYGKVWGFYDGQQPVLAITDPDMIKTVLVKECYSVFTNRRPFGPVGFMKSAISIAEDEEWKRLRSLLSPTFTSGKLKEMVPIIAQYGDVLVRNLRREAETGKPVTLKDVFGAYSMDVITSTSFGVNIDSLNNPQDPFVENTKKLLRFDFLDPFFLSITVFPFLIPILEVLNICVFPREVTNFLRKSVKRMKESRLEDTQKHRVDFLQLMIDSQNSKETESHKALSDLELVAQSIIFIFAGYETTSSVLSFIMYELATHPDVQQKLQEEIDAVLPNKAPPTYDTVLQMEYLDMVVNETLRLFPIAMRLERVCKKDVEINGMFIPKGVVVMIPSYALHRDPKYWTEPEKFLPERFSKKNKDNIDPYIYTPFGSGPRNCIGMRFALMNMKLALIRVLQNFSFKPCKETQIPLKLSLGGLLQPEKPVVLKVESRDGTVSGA
Sequence of CYP3A4 (P08684 whole entry): as above

In general, IC50 refers to the point on the concentration scale where inhibition reaches its midpoint. Usually Ki stands for a measure of affinity in units of concentration, obtained from inhibition or displacement. Read a low Ki as a stronger hold on the target. For `O=c1ccn([C@@H]2O[C@H](COP(=O)(O)OP(=O)(O)OP(=O)(O)O)[C@@H](O)[C@]23CCO3)c(=O)[nH]1`, in data set [1], the IC50 was found to be 1000 nM and the affinity corresponds to a Ki of 130 nM.
Turning to `O=c1ccn([C@@H]2O[C@H](CO)[C@@H](O)[C@]23CCO3)c(=O)[nH]1`, the Drug metabolism result in [2], in data set [3], in data set [4] and in [5] was “metabolite_detected” throughout.
Regarding `CC(C)OC(=O)[C@H](C)N[P@](=O)(OC[C@H]1O[C@@H](n2ccc(=O)[nH]c2=O)[C@](C)(F)[C@@H]1O)Oc1ccccc1` [SOFOSBUVIR], the Activity entry in [6] was “Dose-dependent effect”; in [7], “Dose-dependent effect”; in data set [8] it was -0.97; in data set [9] it was -2.14.
In the case of `O=c1ccn([C@@H]2O[C@@H]3COP(=O)(O)O[C@H]3[C@]23CCO3)c(=O)[nH]1`, the Drug metabolism result in data set [10], in data set [2], in data set [11], in data set [3], in data set [4] and in data set [5] was “metabolite_detected” each time.
As a reminder, the CC50 is the concentration that lowers cell viability or growth by half. A word on the EC50: it is the concentration giving half of the maximal effect. As a reminder, the half-life is the time in which the quantity being followed falls by half. Take `CCOc1nc(N)nc2c1ncn2[C@@H]1O[C@@H]2CO[P@](=O)(OC(C)C)O[C@H]2[C@@]1(C)F`: the CC50 at 72 h in data set [12] is more than 100000 nM. The CL in data set [13] was 0.1 µL/min. Also, the EC50 in data set [14] was found to be 300 nM. For the same molecule, the half-life at 22.7 µM in [15] worked out at 1.27 h.
Turning to `CCCCOC(=O)[C@H](C)NP(=O)(OC[C@H]1O[C@@H](n2ccc(=O)[nH]c2=O)[C@@]2(CCO2)[C@@H]1O)Oc1ccccc1` (stereo partly drawn), the Drug metabolism in data set [16] was found to be 0.257 pmol; in [17] it was 0.025 pmol; in data set [18] it was 0.173 pmol; in data set [19] it was 0.028 pmol; in data set [20], 0.013 pmol; in data set [21], 0.058 pmol. Also, the Drug metabolism was 0.044 pmol in data set [22]; 0.066 pmol in data set [23]; 0.007 pmol in data set [24]; 0.023 pmol in data set [25]; 0.021 pmol in data set [26]; 0.01 pmol in [27]. The CC50 at 72 h in [12] is more than 100000 nM.
In the case of `O=c1ccn([C@@H]2O[C@H](COP(=O)(O)O)[C@@H](O)[C@]23CCO3)c(=O)[nH]1`, the Drug metabolism result in data set [28], in [29], in data set [30], in data set [10] and in [11] was “metabolite_detected” in each case.
